# Screening data: PubChem, Johns Hopkins Ion Channel Center
# KCNK3 block: human KCNK3 channel inhibitors, primary screen, CHO cells, FluxOR thallium flux, B-score. AID 602410, 2012. FluxOR fluorescence; stronger effect = lower value. B-score at 10 µM. actives 0.84% (n = 340,000). Potassium channel subfamily K member 3 (Homo sapiens), O14649;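 active means B-score under library mean minus 4 SD, starting fluorescence ratio at most library mean plus 5 SD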;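 further: more negative B-score means stronger inhibition of thallium flux through KCNK3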
# KCNK9 block: KCNK9 potassium channel inhibitors, primary screen, HEK293 cells, thallium flux. Potassium channel subfamily K member 9 (Homo sapiens), Q9NPC2. AID 488922, 2010. FluxOR thallium flux fluorescence; stronger effect = lower value. B-score at 10 µM. actives 1.2% (n = 310,000);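 active means ratio B-score over 3 SD below the library mean, with starting fluorescence within 5 SD of its mean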;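 further: negative B-score means less thallium flux so channel inhibition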
# KCNQ1 inh: inhibitors of human KCNQ1 channel, primary screen, cell-based, thallium flux, high-throughput | Potassium voltage-gated channel subfamily KQT member 1 (Homo sapiens), P51787 | CHO-K1 KCNQ1, FluxOR thallium flux fluorescence; stronger effect = higher value | B-score at 10 µM | actives 1.3% (n = 310,000) | AID 2642, 2010;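 active means compounds whose thallium flux B-score, printed positive for inhibition, exceeds three library SD while starting fluorescence stays within three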;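 further: channel opened by potassium depolarization with thallium stimulus after 20 min compound exposure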
# Target sequence (P51787 whole entry, looked up): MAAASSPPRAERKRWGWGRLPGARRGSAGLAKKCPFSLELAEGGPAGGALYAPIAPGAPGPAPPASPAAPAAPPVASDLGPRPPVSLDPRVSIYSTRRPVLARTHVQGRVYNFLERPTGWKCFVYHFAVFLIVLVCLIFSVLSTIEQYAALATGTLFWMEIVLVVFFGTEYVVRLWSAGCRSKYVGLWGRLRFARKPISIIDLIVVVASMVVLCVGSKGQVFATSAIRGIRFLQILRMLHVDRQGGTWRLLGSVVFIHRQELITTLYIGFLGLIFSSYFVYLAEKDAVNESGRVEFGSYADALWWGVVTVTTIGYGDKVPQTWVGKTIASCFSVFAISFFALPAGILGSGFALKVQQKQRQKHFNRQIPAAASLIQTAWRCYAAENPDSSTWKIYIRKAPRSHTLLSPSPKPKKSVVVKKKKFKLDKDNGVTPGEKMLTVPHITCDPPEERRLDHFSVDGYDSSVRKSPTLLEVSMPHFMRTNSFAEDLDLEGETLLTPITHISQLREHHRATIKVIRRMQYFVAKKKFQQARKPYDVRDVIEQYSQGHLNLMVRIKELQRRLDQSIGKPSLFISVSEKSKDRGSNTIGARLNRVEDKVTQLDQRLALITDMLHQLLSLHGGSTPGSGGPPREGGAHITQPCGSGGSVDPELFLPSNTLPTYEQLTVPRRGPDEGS
# hERG rescue: hERG rescue from dofetilide block, primary screen, cell-based, CHO-hERG, FluxOR thallium flux, dofetilide IC70 | Voltage-gated inwardly rectifying potassium channel KCNH2 (Homo sapiens), Q12809 | dofetilide IC70 present | activation (rescue from dofetilide block), less the hit threshold, % at 10 µM | actives 0.51% (n = 310,000);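 active means activation above the mean of controls blocked by dofetilide plus 5 SD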;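 further: thallium influx through hERG after potassium depolarization seen as dye fluorescence rise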
# KCNQ1 pot: potentiators or activators of KCNQ1 channel, primary screen, cell-based, thallium flux, high-throughput; Potassium voltage-gated channel subfamily KQT member 1 (Homo sapiens), P51787; CHO-K1 KCNQ1, thallium flux FluxOR fluorescence; stronger effect = higher value; B-score at 10 µM; actives 0.35% (n = 310,000);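 active means fluorescence ratio B-score, a plate-corrected score, at least three library SD, with initial intensity B-score within 5 SD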
#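 Assay system: stable KCNQ1 CHO-K1 line; medium: assay buffer, equal DMSO in all wells; timing: 90 min dye loading and 20 min compound exposure, both at room temperature; technique: kinetic FluxOR thallium fluorescence, 10-s 1-Hz baseline, 110-s post-stimulus read; read-out basis: B score of baseline-normalized fluorescence ratio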
# * marks the source's active call; other numbers are inactive results; i = inactive; . = no result given; ! = a repeat was not active. Rows were chosen to be rich in hits. Some 3.1% of all compounds tested hit in one or more screens of this group.
SMILES,KCNK3 block,KCNK9 block,KCNQ1 inh,hERG rescue,KCNQ1 pot
N=C1S/C(=C\c2ccc(-c3cccc(Cl)c3)o2)C(=O)N1c1nccs1,i,i,i,25.8*,i
CC(=O)N1c2ccc(S(=O)(=O)N(C)CC(=O)Nc3ccccc3C)cc2CC1C (stereo not drawn),i,i,i,-5.3,i
Cc1ccc(/C=C/C(=O)C2C(=O)c3ccccc3C2=O)cc1,i,i,i,25*,20*
COc1ccc(C2c3c(-c4ccccc4O)n[nH]c3C(=O)N2Cc2ccco2)cc1 (stereo not drawn),i,i,i,-9.8,i
O=P(c1ccccc1)(c1ccccc1)N(c1ccccc1)c1ccccc1,i,i,7*,-4.2,i
O=C(N/C(=C/c1ccc2c(c1)OCO2)C(=O)N1CCOCC1)c1cccs1,i,i,i,8.2*,i
CC1Cc2ccccc2N1C(=O)Cn1c(=O)oc2cc(S(=O)(=O)N3CCCCC3)ccc21 (stereo not drawn),i,-7.23*,i,-7.6,i
Cc1ccc2c(c1)C1CN(C)CCC1N2C(=S)NC(=O)c1ccc(Br)cc1 (stereo not drawn),i,i,i,-1.6,22*
O=C(CSc1n[nH]c(-c2ccc(S(=O)(=O)N3CCCCC3)cc2)n1)Nc1nccs1,i,i,i,6.5*,i
Cn1c(O)c(N=Nc2nc(-c3ccccc3)cs2)c2ccccc21,i,i,i,35.0*,60*
Cc1cccn2c(=O)c3cc(C#N)c(=NC(=O)c4ccccc4)n(Cc4ccco4)c3nc12,-9.08*!,-7.26*,i,-21.6,i
C/C(=N/NC(N)=S)c1ccc(Br)s1,i,i,i,-7.5,i
CC1CCc2sc(-c3n[nH]c(=S)o3)cc2C1 (stereo not drawn),i,i,i,7.4*,i
O=C(NC(=S)Nc1nc2ccc(F)cc2s1)c1ccco1,i,i,i,40.0*,47*
O=C(NC(=S)NCc1ccccc1)c1cccs1,i,i,i,16.0*,16*
O=C(O)CSc1nc2ccccc2[nH]1,i,i,i,8.4*,i
O=C1C(c2ccccc2)C(c2ccccc2)NC(c2ccccc2)C1c1ccccc1 (stereo not drawn),i,i,i,1.2,i
Cc1ccc(Cl)cc1N1CCN(Cc2nnnn2C2CCCCC2)CC1,-10.9*,i,i,-15.8,i
Cc1noc(C)c1S(=O)(=O)N(C)C[C@H]1Oc2ccc(NC(=O)NC(C)C)cc2C(=O)N([C@H](C)CO)C[C@@H]1C,i,.,.,.,.
O=C(O)c1ccccc1OCC1CCCO1 (stereo not drawn),i,i,i,-3.7,i
CC(=O)CC1OC(=O)C(Br)=C1NCc1ccccc1 (stereo not drawn),i,i,6*,-7.0,i
Oc1ccc(C[C@@H]2CNCCN2CCC23CC4CC(CC(C4)C2)C3)cc1,i,i,i,-11.9,i
Cc1ccc(S(=O)(=O)N2CCC(C(=O)NCCCN3CCCC3=O)CC2)cc1C,i,i,i,-8.4,i
OCC1(Cc2cccc(Cl)c2)CCCN(Cc2ccc(F)c(F)c2)C1 (stereo not drawn),i,i,i,-12.7,i
NNc1ccc2c(C(F)(F)F)cc(C(F)(F)F)nc2n1,i,i,i,-5.2,i
SMILES,KCNK3 block,KCNK9 block,KCNQ1 inh,hERG rescue,KCNQ1 pot
CC(C)Cc1ccc(C(C)C(=O)Nc2ncccn2)cc1 (stereo not drawn),i,i,i,-4.9,i
Cc1ccc(NC(=O)c2ccc3c(c2)CCN3S(C)(=O)=O)c(C)c1,i,i,i,5.3*,i
COCCNC(=O)c1onc(CSc2ccccn2)c1C(=O)NCCOC,i,i,i,-7.7,i
CCN1CCN(C(c2cccnc2)c2c(NC(=O)c3ccco3)sc(C)c2C)CC1 (stereo not drawn),i,.,.,.,.
Clc1ccc(OCc2nc(-c3ccc(Br)o3)no2)cc1,i,i,i,-5.2,i
COc1ccc(N(CC(=O)N2CCN(Cc3ccccc3)CC2)S(C)(=O)=O)cc1OC,i,i,i,9.3*,i
O=c1c2ccccc2nc(-c2ccc(Cl)c(Cl)c2)n1O,i,i,i,21.0*,37*
CCn1cc(S(=O)(=O)Nc2ccc(Cl)cc2F)cn1,i,i,i,-7.2,i
Clc1ccccc1CSc1snnc1-c1ccccc1,i,i,i,-11.6,i
COc1cc(/C=C2\C(=N)N3N=C(S(C)(=O)=O)SC3=NC2=O)ccc1OC(=O)c1ccco1,i,i,i,-8.1,i
Cc1cccc(-n2c(C)cc(C=C3C(=O)c4ccccc4C3=O)c2C)c1,i,i,6*,-4.4,i
O=C(O)c1cccc(NC(=O)c2ccccc2)c1,i,.,.,.,.
O=S(=O)(NCC(c1cccnc1)N1CCN(Cc2ccccc2)CC1)c1cc(F)ccc1F (stereo not drawn),i,i,i,-5.2,i
COCCCn1cnnc1SC(C)C(=O)Nc1ccc(S(=O)(=O)N2CCOCC2)cc1 (stereo not drawn),i,.,.,.,.
Cc1cccc(N=Cc2cc(Br)cc(Cl)c2O)c1,i,i,i,4.1,i
CCc1nc(SCC(=O)Nc2cc(C)on2)c2c(C)c(C)sc2n1,i,i,i,-7.8,i
O=C(c1ccc2c(c1)OCO2)C1CCCN(Cc2ccc3nsnc3c2)C1 (stereo not drawn),i,i,i,-13.6,i
CN(C)c1ccc(/C=C/C(O)=C2/C(=O)N(C)C3(C)CC2c2ccccc2O3)cc1 (stereo not drawn),.,i,7*,-16.8,i
CCOC1=C/C(=C/c2c(N)n3nc(-c4ccccc4)sc3nc2=O)C=CC1=O,i,i,10*,-14.9,i
Cc1ccc(C(=O)NC(Cc2cccc(F)c2)C(=O)O)cc1 (stereo not drawn),i,.,.,.,.
